Reference: ChEMBL document CHEMBL1124574, “Lipophilic analogues of sparsomycin as strong inhibitors of protein synthesis and tumor growth: a structure-activity relationship study” (J Med Chem, 1989)
≈ marks a conversion by molar mass, not a printed value. Calls of active or inactive are those of the source. No cut-off for these calls is given here.

Experiments:
T-24 = assay: In vitro inhibition of cell growth in T24 bladder carcinoma cell line; format: functional; settings: Homo sapiens, read-out: ID50 (the source's name)
L1210 [1] = assay: In Vivo evaluation for the acute toxicity by L1210 clonogenic assay; format: functional, Mus musculus
[2] = Water solubility was determined
Saccharomyces cerevisiae [3] = assay: In vitro inhibition of modified fragment reaction using ribosomes from Saccharomyces cerevisiae; format: functional; settings: read-out: ED50 (the source's name)
Escherichia coli [4] = assay: In vitro inhibition of cell growth in Escherichia coli MRE600; format: functional; settings: read-out: ED50 (the source's name)
[5] = lipophilicity parameter (Rm) was determined; settings: RP-8 HPTLC, 60% methanol/water
Escherichia coli [6] = assay: In vitro inhibition of Puromycin reaction in the ribosomes from Escherichia coli; format: functional; settings: read-out: ED50 (the source's name)
[7] = (§1) Kinetic constant was determined
Escherichia coli [8] = assay: In vitro inhibition of polyuridylic acid dependent polyphenylalanine synthesis using ribosomes from Escherichia coli; format: functional; settings: read-out: ED50 (the source's name)
Escherichia coli [9] = assay: In vitro inhibition of modified fragment reaction using ribosomes from Escherichia coli; format: functional; settings: read-out: ED50 (the source's name)
Saccharomyces cerevisiae [10] = assay: In vitro inhibition of polyuridylic acid dependent polyphenylalanine synthesis using ribosomes from Saccharomyces cerevisiae; format: functional; settings: read-out: ED50 (the source's name)
L1210 [11] = assay: In vitro inhibition of cell growth in L1210 murine leukemia cells; format: functional; settings: Mus musculus, read-out: ID50 (the source's name)
[12] = Partition coefficient (logP); settings: octanol/water
WiDr [13] = assay: In vitro inhibition of cell growth in Human WiDr colon carcinoma cell line; format: functional; settings: read-out: ID50 (the source's name)
[14] = In Vivo evaluation for the acute toxicity in mice; settings: mouse
Escherichia coli [15] = assay: In vitro inhibition of cell growth in Escherichia coli; format: functional; settings: read-out: ED50 (the source's name)
Escherichia coli [16] = assay: In vitro inhibition of modified fragment reaction using ribosomes from Escherichia coli; Inactive at 100 uM; format: functional
In short: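 Peptidyl transferase assayed by the fragment-reaction protocol, but with intact N-acetyl-Phe-tRNA as substrate in place of its terminal pentanucleotide; ribosomes from the organism named in the line; 50% inhibitory value derived.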

Saccharomyces cerevisiae [17] = assay: In vitro inhibition of polyuridylic acid dependent polyphenylalanine synthesis using ribosomes from Saccharomyces cerevisiae; Inactive at 100 uM; format: functional
[18] = lipophilicity parameter(Rm) was determined; format: physicochemical; settings: RP-8 HPTLC, 60% methanol/water
In short: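 Rf measured by reversed-phase RP-8 HPTLC, eluent 60% methanol/water; Rm computed as log(1/Rf − 1).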

[19] = as §1; format: ADME
WiDr [20] = assay: In vitro inhibition of cell growth in Human WiDr colon carcinoma cell line; NT means not tested; format: functional; settings: read-out: ID50 (the source's name)
In short: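 Human tumor cell line cytotoxicity measured by the automated PIT method (propidium iodide, ink, Triton X-100); ID50 calculated.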

Row | SMILES | EC50 (Escherichia coli [8]) [µM] | IC50 (T-24) [µM] | T/C (L1210 [1]) [%] | solubility [2] [µg/mL] | EC50 (Saccharomyces cerevisiae [3]) [µM] | EC50 (Escherichia coli [4]) [µM] | Rm [5] | EC50 (Escherichia coli [6]) [µM] | log k0 [7] | EC50 (Escherichia coli [9]) [µM] | EC50 (Saccharomyces cerevisiae [10]) [µM] | IC50 (L1210 [11]) [µM] | logP [12] | IC50 (WiDr [13]) [µM] | LD50 [14] [mg/kg] | EC50 (Escherichia coli [15]) [µM] | further results
1 | CCCCSC[S+]([O-])C[C@H](CO)NC(=O)/C=C/c1c(C)nc(O)nc1O (stereo not given in full) | 1.8 | 0.23 | 156 | 570 (≈ 1410 µM) | 4.8 | 3 | -0.028 | 0.06 | 0.777 | 5.1 | 1 | 0.1 | 0.143 | 0.31 | 2.33 |  | 
2 | Cc1nc(O)nc(O)c1/C=C/C(=O)N[C@@H](C)C[S+]([O-])CCl (stereo not given in full) | 86 |  |  |  |  |  |  |  |  |  |  | 0.15 |  |  |  | 7.5 | ED50 (Escherichia coli [16]): inactive; ED50 (Saccharomyces cerevisiae [17]): inactive
3 | CC(=O)NCCSC[S+]([O-])C[C@H](CO)NC(=O)/C=C/c1c(C)nc(O)nc1O (stereo not given in full) | 34 |  |  |  | 56 | 100 |  | 1 |  | 60 | 32 | 1.9 |  |  |  |  | 
4 | CCCCCC[S+]([O-])C[C@H](CO)NC(=O)/C=C/c1c(C)nc(O)nc1O (stereo not given in full) | 0.75 | 0.35 | 135 | 890 (≈ 2310 µM) | 5 |  | 0.235 | 0.18 |  | 7.5 | 0.14 | 0.14 | 0.41 | 0.39 | 1.6 | 3 | Log Ko [19]: 1.111
5 | CCCCCSC[S+]([O-])C[C@H](CO)NC(=O)/C=C/c1c(C)nc(O)nc1O (stereo not given in full) | 1 | 0.28 | 386 | 280 (≈ 671 µM) | 2.7 | 1 | 0.16 | 0.03 | 1.168 | 2.6 | 0.17 | 0.06 | 0.6 | 0.4 | 4.7 |  | 
6 | CCCCCCCCSC[S+]([O-])C[C@H](CO)NC(=O)/C=C/c1c(C)nc(O)nc1O (stereo not given in full) | 1.6 | 0.06 | 151 | 13 (≈ 28.3 µM) | 300 |  | 0.895 | 0.25 |  | 60 | 1.3 | 0.1 | > 2.42 | 0.22 | 29.5 | 4.4 | Log Ko [19]: 3.333
7 | CSC[S+]([O-])C[C@H](C)NC(=O)/C=C/c1c(C)nc(O)nc1O (stereo not given in full) | 14.6 | 0.44 | 216 | 18000 (≈ 52100 µM) | 39 | 5.6 | -0.404 | 0.25 | -0.209 | 18 | 50 | 0.07 | -0.699 |  | 2.33 |  | IC50 (WiDr [20]): 0.58 µM
8 | CSC[S+]([O-])C[C@H](CO)NC(=O)/C=C/c1c(C)[nH]c(=O)[nH]c1=O (stereo not given in full) | 8.5 | 0.91 | 117 | 3800 (≈ 10500 µM) | 2.8 | 11 |  | 0.1 | -0.676 | 3.2 | 5.2 | 0.48 | -1.71 | 0.92 | 0.26 |  | Rm [18]: -0.638
9 | CCCCCCC[S+]([O-])C[C@H](CO)NC(=O)/C=C/c1c(C)nc(O)nc1O (stereo not given in full) | 0.48 | 0.16 | 330 | 220 (≈ 551 µM) | 5.8 |  | 0.56 | 0.04 |  | 9 | 0.1 | 0.15 | 1.02 | 0.28 | 6.1 | 1.4 | Log Ko [19]: 1.771
10 | Cc1nc(O)nc(O)c1/C=C/C(=O)N[C@@H](CO)C[S@@+]([O-])CCl |  |  |  |  |  |  |  |  |  |  |  |  |  |  |  | 20 | 
11 | CCCCSC[S+]([O-])C[C@H](C)NC(=O)/C=C/c1c(C)nc(O)nc1O (stereo not given in full) | 3 | 0.09 | 164 | 940 (≈ 2430 µM) | 15 | 2.5 | 0.218 | 0.05 | 1.29 | 12.1 | 1.9 | 0.05 | 0.819 | 0.16 | 16.5 |  | 
12 | Cc1nc(O)nc(O)c1/C=C/C(=O)N[C@@H](CO)C[S+]([O-])CSC1CCCCC1 (stereo not given in full) | 6.6 |  |  |  | 12 | 7.5 |  | 0.04 |  | 5.2 | 5.1 | 0.6 |  |  |  |  | 

The next lines start with results.

Row | EC50 (Escherichia coli [8]) [µM] | SMILES | IC50 (T-24) [µM] | T/C (L1210 [1]) [%] | solubility [2] [µg/mL] | EC50 (Saccharomyces cerevisiae [3]) [µM] | EC50 (Escherichia coli [4]) [µM] | Rm [5] | EC50 (Escherichia coli [6]) [µM] | log k0 [7] | EC50 (Escherichia coli [9]) [µM] | EC50 (Saccharomyces cerevisiae [10]) [µM] | IC50 (L1210 [11]) [µM] | logP [12] | IC50 (WiDr [13]) [µM] | LD50 [14] [mg/kg] | EC50 (Escherichia coli [15]) [µM] | further results
13 | 3 | CCCSC[S+]([O-])C[C@H](CO)NC(=O)/C=C/c1c(C)nc(O)nc1O (stereo not given in full) | 0.65 |  | 1500 (≈ 3850 µM) | 7.5 | 5 |  | 0.08 | 0.117 | 5.5 | 7 | 0.14 | -0.665 | 0.89 |  |  | Rm [18]: -0.261
14 | 1.8 | CCCCCCCCCC[S+]([O-])C[C@H](CO)NC(=O)/C=C/c1c(C)nc(O)nc1O (stereo not given in full) |  |  |  | 700 |  |  | 0.08 |  | 5000 | 0.2 | 0.14 |  |  |  | 3 | 
15 | 140 | CCC[S+]([O-])C[C@H](CO)NC(=O)/C=C/c1c(C)nc(O)nc1O (stereo not given in full) |  |  |  | 6.2 | 36 |  | 0.23 |  | 4.5 | 42 | 0.75 |  |  |  |  | 
16 | 8.5 | CCCCCCCCSC[S+]([O-])C[C@H](C)NC(=O)/C=C/c1c(C)nc(O)nc1O (stereo not given in full) | 0.14 |  | 15 (≈ 33.8 µM) | 60 |  | 1.151 | 0.46 |  | 46 | 1.4 | 0.03 | > 2.42 | 0.28 |  | 15 | Log Ko [19]: 3.533
17 | 80 | CCC[S+]([O-])C[C@H](C)NC(=O)/C=C/c1c(C)nc(O)nc1O (stereo not given in full) |  |  |  |  | 9.5 |  | 0.38 |  |  | 200 | 0.45 |  |  |  |  | 
18 | 31 | Cc1nc(O)nc(O)c1/C=C/C(=O)N[C@@H](CO)C[S+]([O-])CSC(C)(C)C (stereo not given in full) |  |  |  | 100 |  |  | 0.31 |  | 27.5 | 900 |  |  |  |  |  | 
